Measurements as given in ChEMBL document CHEMBL5705890, “Antitumor activity of an allosteric inhibitor of centromere-associated protein-E” (Proc Natl Acad Sci U S A, 2010).

How the values were obtained:
SW837 = assay: Anticancer activity against human SW837 cells assessed as cell growth inhibition measured after 72 hrs by DAPI staining based analysis; type: functional
[1] = Anticancer activity against human NL-SCLC3 cells assessed as cell doubling measured for 72 hrs by DAPI staining based analysis; type: functional
HuT78 = assay: Anticancer activity against human HuT78 cells assessed as cell doubling measured for 72 hrs by DAPI staining based analysis; type: functional
SW1088 = assay: Anticancer activity against human SW1088 cells assessed as cell growth inhibition measured after 72 hrs by DAPI staining based analysis; type: functional
SNU-475 = assay: Anticancer activity against human SNU-475 cells assessed as cell doubling measured for 72 hrs by DAPI staining based analysis; type: functional
HCT-116 = assay: Antitumor activity against human HCT-116 cells in xenograft model assessed as tumor growth delay at 125 mg/kg relative to control; type: functional
HOS = assay: Anticancer activity against human HOS cells assessed as cell doubling measured for 72 hrs by DAPI staining based analysis; type: functional
HuP-T4 = assay: Anticancer activity against human HuP-T4 cells assessed as cell doubling measured for 72 hrs by DAPI staining based analysis; type: functional
SF-295 = assay: Anticancer activity against human SF-295 cells assessed as cell doubling measured for 72 hrs by DAPI staining based analysis; type: functional
LS-1034 = assay: Anticancer activity against human LS1034 cells assessed as cell doubling measured for 72 hrs by DAPI staining based analysis; type: functional
HCC1954 = assay: Anticancer activity against human HCC1954 cells assessed as cell growth inhibition measured after 72 hrs by DAPI staining based analysis; type: functional
In short: (§1)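 Cells seeded, DAPI-stained DNA content of fixed cells read by imaging 24 h after seeding (T0), and again after a further 72 h exposure to a range of drug concentrations (T72). T72 values were normalized to T0. Curve fits gave the concentration producing 50% growth inhibition relative to T0 and Ymax (GI50).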

NCI-H2171 = assay: Anticancer activity against human NCI-H2171 cells assessed as cell doubling measured for 72 hrs by DAPI staining based analysis; type: functional
[2] = target: Centromere-associated protein E (Homo sapiens, UniProt Q02224); assay: Inhibition of ATPase activity of C-terminal 6-his-tagged CENP-E (2 to 340 residues)(unknown origin) expressed in Escherichia coli BL21(DE3) in presence of ATP
Sequence of Centromere-associated protein E (Homo sapiens, UniProt Q02224) (Q02224 whole entry, the tested form may be a part): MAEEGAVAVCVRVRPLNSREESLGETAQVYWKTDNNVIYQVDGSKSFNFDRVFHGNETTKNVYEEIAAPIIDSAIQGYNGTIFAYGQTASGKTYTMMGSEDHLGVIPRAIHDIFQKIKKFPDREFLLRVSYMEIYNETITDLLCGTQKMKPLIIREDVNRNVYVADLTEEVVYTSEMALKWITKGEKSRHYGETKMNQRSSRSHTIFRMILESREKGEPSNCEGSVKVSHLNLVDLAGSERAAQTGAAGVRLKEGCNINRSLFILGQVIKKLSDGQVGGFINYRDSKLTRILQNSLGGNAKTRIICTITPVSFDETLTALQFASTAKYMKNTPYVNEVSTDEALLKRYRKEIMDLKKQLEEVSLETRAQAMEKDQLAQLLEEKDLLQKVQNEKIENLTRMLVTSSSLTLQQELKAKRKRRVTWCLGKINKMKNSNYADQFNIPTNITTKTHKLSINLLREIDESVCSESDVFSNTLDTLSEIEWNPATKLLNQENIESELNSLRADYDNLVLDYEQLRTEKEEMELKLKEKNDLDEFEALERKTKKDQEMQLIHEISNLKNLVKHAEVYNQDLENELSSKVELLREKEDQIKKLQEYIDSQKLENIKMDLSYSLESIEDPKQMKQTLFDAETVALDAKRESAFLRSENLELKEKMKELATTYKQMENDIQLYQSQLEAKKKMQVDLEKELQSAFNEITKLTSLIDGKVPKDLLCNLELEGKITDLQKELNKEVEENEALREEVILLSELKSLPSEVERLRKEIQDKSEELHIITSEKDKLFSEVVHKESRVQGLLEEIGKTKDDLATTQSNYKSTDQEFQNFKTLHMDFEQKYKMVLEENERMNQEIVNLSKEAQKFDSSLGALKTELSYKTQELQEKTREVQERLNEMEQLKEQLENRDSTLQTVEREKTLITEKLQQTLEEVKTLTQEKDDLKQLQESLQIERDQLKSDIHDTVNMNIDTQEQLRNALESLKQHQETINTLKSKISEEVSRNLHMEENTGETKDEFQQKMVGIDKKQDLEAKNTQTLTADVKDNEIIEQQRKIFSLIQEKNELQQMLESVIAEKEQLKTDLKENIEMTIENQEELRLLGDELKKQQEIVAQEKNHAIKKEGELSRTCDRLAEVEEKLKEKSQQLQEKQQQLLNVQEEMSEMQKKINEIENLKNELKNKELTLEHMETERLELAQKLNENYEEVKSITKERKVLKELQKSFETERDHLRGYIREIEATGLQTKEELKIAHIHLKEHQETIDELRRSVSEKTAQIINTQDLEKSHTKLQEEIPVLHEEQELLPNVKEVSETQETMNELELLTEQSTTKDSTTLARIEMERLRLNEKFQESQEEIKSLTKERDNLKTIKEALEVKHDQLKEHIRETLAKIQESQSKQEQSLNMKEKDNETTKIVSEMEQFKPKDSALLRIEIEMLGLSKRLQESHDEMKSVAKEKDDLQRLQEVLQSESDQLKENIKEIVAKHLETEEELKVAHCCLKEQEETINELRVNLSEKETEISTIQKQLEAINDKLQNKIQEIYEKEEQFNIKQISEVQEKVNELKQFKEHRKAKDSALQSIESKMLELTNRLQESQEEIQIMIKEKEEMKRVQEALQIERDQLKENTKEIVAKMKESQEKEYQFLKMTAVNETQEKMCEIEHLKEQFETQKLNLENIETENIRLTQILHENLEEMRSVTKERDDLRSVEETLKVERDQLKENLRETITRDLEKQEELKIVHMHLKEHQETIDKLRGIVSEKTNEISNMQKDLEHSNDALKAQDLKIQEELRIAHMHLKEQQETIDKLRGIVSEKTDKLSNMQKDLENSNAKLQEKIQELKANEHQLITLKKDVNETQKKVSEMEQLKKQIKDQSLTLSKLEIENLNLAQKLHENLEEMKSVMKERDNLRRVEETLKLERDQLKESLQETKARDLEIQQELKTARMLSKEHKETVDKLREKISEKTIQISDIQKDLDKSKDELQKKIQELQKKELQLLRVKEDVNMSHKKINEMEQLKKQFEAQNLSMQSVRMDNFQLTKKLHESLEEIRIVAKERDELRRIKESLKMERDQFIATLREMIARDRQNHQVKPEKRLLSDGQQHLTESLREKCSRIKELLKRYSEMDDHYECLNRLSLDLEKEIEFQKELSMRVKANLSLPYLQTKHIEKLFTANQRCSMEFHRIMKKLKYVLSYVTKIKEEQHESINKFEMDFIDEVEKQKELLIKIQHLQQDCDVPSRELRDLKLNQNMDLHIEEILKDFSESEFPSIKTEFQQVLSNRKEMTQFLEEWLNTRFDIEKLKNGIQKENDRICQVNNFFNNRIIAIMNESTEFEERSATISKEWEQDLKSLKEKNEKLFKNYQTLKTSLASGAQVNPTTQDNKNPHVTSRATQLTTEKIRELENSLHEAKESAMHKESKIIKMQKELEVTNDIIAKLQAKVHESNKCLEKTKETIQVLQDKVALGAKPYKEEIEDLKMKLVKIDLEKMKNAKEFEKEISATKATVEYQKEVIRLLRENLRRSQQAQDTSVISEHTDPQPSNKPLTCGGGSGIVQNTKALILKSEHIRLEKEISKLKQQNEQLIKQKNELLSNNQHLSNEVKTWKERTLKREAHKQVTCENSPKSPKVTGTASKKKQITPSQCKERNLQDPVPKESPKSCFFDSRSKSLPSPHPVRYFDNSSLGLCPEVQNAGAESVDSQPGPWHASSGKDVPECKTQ

A498 = assay: Anticancer activity against human A498 cells assessed as cell doubling measured for 72 hrs by DAPI staining based analysis; type: functional
[3] = Anticancer activity against human A7 cells assessed as cell growth inhibition measured after 72 hrs by DAPI staining based analysis; type: functional
In short: (§2)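 Cells were seeded and, after 24 h, DNA content was read as T0. Cells were then exposed to varying drug concentrations for a further 72 h (T72). Fixed cells were DAPI-stained and DNA content measured by automated imaging. T72 values were normalized to T0. GI50 is the concentration giving 50% growth inhibition between T0 and Ymax, obtained by curve fitting.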

647-V = assay: Anticancer activity against human 647-V cells assessed as cell doubling measured for 72 hrs by DAPI staining based analysis; type: functional
SAOS-2 = assay: Anticancer activity against human SAOS-2 cells assessed as cell growth inhibition measured after 72 hrs by DAPI staining based analysis; type: functional
COLO 205 = assay: Anticancer activity against human COLO 205 cells assessed as cell growth inhibition measured after 72 hrs by DAPI staining based analysis; type: functional
In short: (§3)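 Cells were seeded, and DNA content at 24 h after seeding (T0) was read by imaging of fixed, DAPI-stained cells. Cells were then exposed to a range of drug concentrations for a further 72 h (T72) and DNA content was read again. T72 values were normalized to T0, and GI50 was taken from curve fits as the concentration giving 50% growth inhibition relative to T0 and Ymax.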

SK-N-AS = assay: Anticancer activity against human SK-N-AS cells assessed as cell doubling measured for 72 hrs by DAPI staining based analysis; type: functional
CGTH-W-1 = assay: Anticancer activity against human CGTH-W-1 cells assessed as cell growth inhibition measured after 72 hrs by DAPI staining based analysis; type: functional; in short: as §3
HepG2 = assay: Anticancer activity against human HepG2 cells assessed as cell doubling measured for 72 hrs by DAPI staining based analysis; type: functional
T-24 = assay: Anticancer activity against human T24 cells assessed as cell doubling measured for 72 hrs by DAPI staining based analysis; type: functional
NCI-H661 = assay: Anticancer activity against human NCI-H661 cells assessed as cell growth inhibition measured after 72 hrs by DAPI staining based analysis; type: functional
A549 = assay: Antitumor activity against human A549 cells in xenograft model assessed as difference between median time to endpoint time of treated versus control group at 62.5 mg/kg; type: functional
M14 = assay: Anticancer activity against human M14 cells assessed as cell growth inhibition measured after 72 hrs by DAPI staining based analysis; type: functional
MDA-MB-435 = assay: Anticancer activity against human MDA-MB-435 cells assessed as cell doubling measured for 72 hrs by DAPI staining based analysis; type: functional
COLO 201 = assay: Anticancer activity against human COLO201 cells assessed as cell growth inhibition measured after 72 hrs by DAPI staining based analysis; type: functional; in short: as §1
[4] = Anticancer activity against human BC1 cells assessed as cell growth inhibition measured after 72 hrs by DAPI staining based analysis; type: functional; in short: as §2
MX1 = assay: Antitumor activity against human MX1 cells in xenograft model assessed as tumor growth delay at 62.5 mg/kg relative to control; type: functional
MES-SA = assay: Anticancer activity against human MES-SA cells assessed as cell doubling measured for 72 hrs by DAPI staining based analysis; type: functional
SW1783 = assay: Anticancer activity against human SW1783 cells assessed as cell doubling measured for 72 hrs by DAPI staining based analysis; type: functional
NCI-H1299 = assay: Antitumor activity against human NCI-H1299 cells in xenograft model assessed as tumor growth delay at 125 mg/kg relative to control; type: functional
NCI-H747 = assay: Anticancer activity against human NCI-H747 cells assessed as cell doubling measured for 72 hrs by DAPI staining based analysis; type: functional
[5] = target: Centromere-associated protein E (Homo sapiens, UniProt Q02224, K184T); assay: Binding affinity to human CENP-E K184T mutant assessed as inhibition constant
Sequence of Centromere-associated protein E (Homo sapiens, UniProt Q02224, K184T) (Q02224 whole entry K184T): as the sequence (Q02224 whole entry, the tested form may be a part) above, with K184T counted along it

786-0 = assay: Anticancer activity against human 786-0 cells assessed as cell growth inhibition measured after 72 hrs by DAPI staining based analysis; type: functional; in short: as §2
NCI-H2052 = assay: Anticancer activity against human NCI-H2052 cells assessed as cell doubling measured for 72 hrs by DAPI staining based analysis; type: functional
HN5 = assay: Anticancer activity against human HN5 cells assessed as cell growth inhibition measured after 72 hrs by DAPI staining based analysis; type: functional
HEC-1-A = assay: Anticancer activity against human HEC-1-A cells assessed as cell doubling measured for 72 hrs by DAPI staining based analysis; type: functional
NCI-H508 = assay: Anticancer activity against human NCI-H508 cells assessed as cell growth inhibition measured after 72 hrs by DAPI staining based analysis; type: functional
[6] = Anticancer activity against human BC-2 cells assessed as cell doubling measured for 72 hrs by DAPI staining based analysis; type: functional

GI50 (SW837): 33 nM | GI50 (SW1088): 32 nM | GI50 (HCC1954): 18 nM | IC50 [2]: 2080 nM | GI50 (COLO 205): 25 nM | GI50 (NCI-H661): 22 nM | GI50 (COLO 201): 24 nM | Ki [5]: 12 nM | GI50 (786-0): 45 nM | GI50 (NCI-H508): 32 nM
Compound: CC(C)Oc1ccc(C(=O)N[C@H](CNC(=O)CN(C)C)Cc2ccc(-c3cn4cccc([C@H](C)O)c4n3)cc2)cc1Cl [GSK-923295A]
Activity [1]: 2.68 | Activity (HuT78): 2.89 | Activity (SNU-475): 1.8 | Activity (HCT-116): 37% | Activity (HOS): 3.65 | Activity (HuP-T4): 1.09 | Activity (SF-295): 2.3 | Activity (LS-1034): 1.73 | Activity (NCI-H2171): 1.39 | Activity (A498): 1.11 | GI50 [3]: 40 nM | Activity (647-V): 2.72 | GI50 (SAOS-2): 41 nM | Activity (SK-N-AS): 2.37 | GI50 (CGTH-W-1): 30 nM | Activity (HepG2): 2.45 | Activity (T-24): 1.57 | Time (A549): 3.7 days | GI50 (M14): 27 nM | Activity (MDA-MB-435): 2.96 | GI50 [4]: 83 nM | Activity (MX1): 5% | Activity (MES-SA): 3.22 | Activity (SW1783): 1.47 | Activity (NCI-H1299): 76% | Activity (NCI-H747): 2.19 | Activity (NCI-H2052): 2.09 | GI50 (HN5): 118 nM | Activity (HEC-1-A): 2.67 | Activity [6]: 1.94
